# PKA-R1A act = PKA-R1A complex activation | activation, % at 11.4 µM | 340,000 tested, 0.083% active | P00514+P68181 | PKA-R1A dissociation, Cy5-IP20 fluorescence polarization; scaled: DMSO 0%, 113 µM cGMP 100%;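 active = percent activation above the mean of all tested compounds plus 3 SD, cut at about 19% in these data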;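 also: higher means more PKAc released from R1A so a rise in polarization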
# Tb MetRS inh = Trypanosoma brucei MetRS inhibition; purified T. brucei MetRS, ATP depletion, Kinase-Glo luminescence; inhibition, % at 11.9 µM; 360,000 tested, 0.4% active; AID 624268;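 active = inhibition above a per-plate cutoff of the control wells' mean inhibition plus 3 SD, cut at about 5.5% in these data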;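 also: 0% = DMSO wells median and 100% = median of wells with control inhibitor compound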
#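 Dosing: 11.9 µM compound single dose, 0.9% DMSO; Assay system: purified T. brucei MetRS enzyme; Measured by: Kinase-Glo luciferase luminescence reporting remaining unconsumed ATP; Schedule: 15 min plus 2 h at 25 °C.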
# Rin1 Abl inh = blocks binding of human Rin1 to Abl; TR-FRET Rin1/Abl binding, biochemical; P00519+Q13671; AID 588664; inhibition, % at 7.35 µM; 360,000 tested, 0.4% active; in the data active = inhibition above about 5%, passing the limit was not always enough
# PKA-R2B activ = activators of human PKA-R2B complex; P22694+P31323; PKA-R2B holoenzyme dissociation, Cy5-IP20 fluorescence polarization; R2B truncated from residue 108, S112A mutant; 0% DMSO only, 100% 113 µM cGMP; 340,000 tested, 0.079% active; activation, % at 11.4 µM;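 active = activation above a cutoff set at the mean over all compounds plus 3 SD, cut at about 18% in these data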;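 also: higher means more holoenzyme dissociation and a rise in polarization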
# Target sequence (P31323 whole entry, looked up, other chains not shown, the tested form may be a part): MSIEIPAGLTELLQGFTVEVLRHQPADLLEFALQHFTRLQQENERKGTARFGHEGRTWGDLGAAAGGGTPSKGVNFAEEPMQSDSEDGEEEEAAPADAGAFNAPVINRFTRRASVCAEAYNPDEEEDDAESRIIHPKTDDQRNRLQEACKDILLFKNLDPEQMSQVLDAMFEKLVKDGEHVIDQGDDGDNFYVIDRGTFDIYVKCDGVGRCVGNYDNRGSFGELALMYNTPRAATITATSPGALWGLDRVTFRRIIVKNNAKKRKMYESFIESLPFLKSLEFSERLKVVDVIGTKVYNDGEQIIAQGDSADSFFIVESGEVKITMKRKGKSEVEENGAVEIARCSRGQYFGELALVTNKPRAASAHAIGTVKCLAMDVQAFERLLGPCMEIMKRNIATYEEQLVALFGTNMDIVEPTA
# Cardio protect = myocardial damage modulation in H9c2 cells. H9c2 cardiomyocytes, H2O2 injury protection, ATPLite, 2 h. 360,000 tested, 0.63% active. protection from H2O2 cell death, % at 20 µM. AID 588492;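 active = compounds giving at least 50% protection of heart cells from peroxide-induced death in the single-dose screen, raw or plate-pattern-corrected value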;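 also: 0% = DMSO wells with peroxide and 100% = DMSO wells without peroxide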
# Rin1-Abl confirm = Rin1-Abl interaction inhibition confirmation. shares compounds with Rin1 Abl inh. TR-FRET Rin1-Abl binding, purified proteins. inhibition, % at 7.35 µM. 1,300 tested, 49% active. AID 602124
# GFP quencher = GFP fluorescence interference artifact; shares compounds with Rin1 Abl inh; inhibitors/quenchers counterscreen; inhibition, % at 6.75 µM; 1,300 tested, 8.5% active;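 also: ABL1-eGFP fusion protein alone without its partner RIN1-SBP; 0% = protein with vehicle and 100% = wells lacking protein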
# Starred values were filed as active, the others as inactive; / = no result shown. Hits are enriched below; roughly 1.5% of the tested compounds scored in any of these assays. Rule as the data show it, unless noted: active = inhibition above about 6.5%; inactive = the rest.
SMILES,PKA-R1A act,Tb MetRS inh,Rin1 Abl inh,PKA-R2B activ,Cardio protect,Rin1-Abl confirm,GFP quencher
Nc1ccc2nc(-c3ccc(Cl)cc3)[nH]c2c1,6.4,0.5,-5.1,-5.8,-14.7,/,/
O=S(=O)(Nc1c(S(=O)(=O)c2ccccc2)c2nc3ccccc3nc2n1C1CCCCC1)c1ccccc1,7.7,1.4,9.8*,5.6,-9.2,-3.8,0.1
CCC1CCCCN1S(=O)(=O)c1ccc(NC(=O)c2cccs2)cc1 (stereo unspecified),-8.6,-0.1,10.3*,-0.7,-7.5,-0.3,-0.9
Cc1cc(C)c(S(=O)(=O)NCCSCc2ccco2)c(C)c1,-1.7,-0.2,8.5*,-16.5,-8.7,-1.0,-0.2
C[C@H]1CN([C@@H](C)CO)C(=O)c2cc(Br)cnc2O[C@@H]1CN(C)S(C)(=O)=O,11.0,-2.4,-0.3,-0.8,2.5,/,/
CS(=O)(=O)c1cccc(C(=O)N(CCc2ccccc2)Cc2cccs2)c1,11.1,-0.3,1.5,-0.1,-4.0,/,/
CCn1c(C)c(CS(=O)(=O)c2ccccc2)[nH]c1=O,-13.5,-1.2,4.7,1.3,-21.9,/,/
N#C/C(=C\c1cccnc1)c1ccccn1,-0.2,-0.1,-2.3,3.0,-2.4,/,/
CC(C)c1nc2oc3c(NCCO)ncnc3c2c2c1COC(C)(C)C2,14.8,0.8,7.7*,5.5,16.6,7.7*,0.7
C/C(CC(=O)N1CCCC1)=N\NC(=O)c1cc2ccccc2cc1O,-4.1,-0.4,1.2,-12.8,4.0,/,/
CCCCOC(=O)Cc1c(O)c2ccccc2[nH]c1=O,-2.1,-0.5,0.4,3.4,9.9,/,/
COc1ccc(S(=O)(=O)N2CCCC2)c(Cl)c1Cl,13.3,-1.0,9.9*,5.0,-1.8,-1.2,-0.9
COc1ccc(-n2cc(-c3ccccc3)c3c(NCCCN4CCOCC4)ncnc32)cc1,-1.8,0.4,-2.1,-7.4,11.6,/,/
COc1ccc(C(=O)NC(=S)N2CCOCC2)cc1[N+](=O)[O-],-2.9,0.5,-1.3,-9.5,13.5,/,/
O=C(NCCCO)c1ccc2nc(-c3ccco3)c(-c3ccco3)nc2c1,6.0,0.7,11.2*,-11.5,7.3,1.7,11.4*
Cc1cc(Br)c(OCC(=O)NN)c2c1CCC2,-1.4,-0.2,-2.7,-10.9,0.7,/,/
CCCCCCCC[n+]1c(C)n(-c2ccccc2)c2ccc(NC(C)=O)cc21,-2.2,-0.3,5.0*,-10.3,-30.8,6.7*,-0.2
Cc1ccc(NC2CCCN(C(=O)c3cc4ncccn4n3)C2)cc1C (stereo unspecified),-5.3,0.4,37.0*,-0.2,5.4,1.0,-0.1
CC1CCCN(C(=O)COC(=O)C2CCN(S(=O)(=O)c3ccc4c(c3)OCCO4)CC2)C1 (stereo unspecified),-13.3,-0.8,1.1,-14.6,-3.6,/,/
Cc1ccc(Cl)cc1NC(=O)CCC(=O)NCc1ccco1,-6.4,-0.8,-4.2,-8.2,1.9,/,/
Cc1c(NC(=O)COc2cccc(Cl)c2Cl)c(=O)n(-c2ccccc2)n1C,0.4,-0.1,2.1,-1.6,-4.3,/,/
COc1ccccc1-n1c(-c2ccc(Cl)cc2)c[nH]c1=S,-1.6,0.7,7.5*,3.5,-3.4,-3.4,-0.5
O=C1c2ccc(Cl)cc2S(=O)(=O)c2cccc(C(=O)N3CCN(c4ncc(Br)cn4)CC3)c21,-3.3,0.3,0.1,-0.8,1.0,/,/
C1CCC(c2nn3c(-c4n[nH]c5c4CCC5)nnc3s2)CC1,-5.6,-0.2,24.9*,11.5,-3.6,14.3*,0.1
NC(=O)c1nsc(C(=O)N(c2ccccc2)C(C(=O)NCC2CCCO2)c2ccc(F)cc2)c1N (stereo unspecified),3.5,-0.2,0.9,1.4,18.4,/,/
N#CC(=C1Nc2ccccc2N1)S(=O)(=O)c1ccccc1,2.8,0.3,9.5*,-1.0,-6.9,-2.6,1.3
CN(C(=O)c1ccc(NC(=O)Cc2ccc(NC(=O)C3CCN(C(=O)C4CCCC4)CC3)cc2)cc1)C1CC1,7.3,-0.5,78.2*,-6.5,-8.6,84.5*,-0.7

# Screening data: PubChem, several laboratories
